# Results published in ChEMBL document CHEMBL4346667 (Eur J Med Chem, 2019).
# Test system: L02
# Assay: Antiproliferative activity against human HL7702 cells assessed as reduction in cell viability after 48 hrs by MTT assay
# Type: functional, cell-based
# Settings: L02, 48 h
# Procedure, shortened: (§1)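 Cells grown at 37 °C, 5% CO2; HeLa, HepG2, H8, HL7702 in RPMI 1640 + 10% fetal calf serum, others in high-glucose DMEM + 10% fetal calf serum. Log-phase cells seeded at 4000-12000/well by doubling time. Attached cells were given 10-fold dilutions, 100 µM to 10 nM (DMSO 0.1% v/v), for 48 h. MTT (2 mg/mL) 4 h, formazan in DMSO, A492. IC50 from triplicate means.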
row,SMILES,IC50 [µM]
1,COc1cc([C@@H]2c3cc4c(cc3[C@@H](Nc3cccc5[nH]ncc35)[C@H]3COC(=O)[C@H]23)OCO4)cc(OC)c1OC,41.4
2,COc1cc([C@@H]2c3cc4c(cc3[C@@H](Nc3ccc5[nH]ccc5c3)[C@H]3COC(=O)[C@H]23)OCO4)cc(OC)c1OC,43.3
3,COc1cc([C@@H]2c3cc4c(cc3[C@@H](Nc3cccc5cccnc35)[C@H]3COC(=O)[C@H]23)OCO4)cc(OC)c1OC,37
4,COc1cc2c(c(OC)c1OC)-c1ccc(OC)c(=O)cc1[C@@H](NC(C)=O)CC2 [COLCHICINE],9.2
5,COc1cc([C@@H]2c3cc4c(cc3[C@@H](Nc3cccc5cn[nH]c35)[C@H]3COC(=O)[C@H]23)OCO4)cc(OC)c1OC,29.4
6,COc1cc([C@@H]2c3cc4c(cc3[C@@H](Nc3ccc5ncccc5c3)[C@H]3COC(=O)[C@H]23)OCO4)cc(OC)c1OC,64.3
7,COc1cc([C@@H]2c3cc4c(cc3[C@@H](Nc3ccc5cccnc5c3)[C@H]3COC(=O)[C@H]23)OCO4)cc(OC)c1OC,16.3

# Test system: HepG2
# Assay: Antiproliferative activity against human HepG2 cells assessed as reduction in cell viability after 48 hrs by MTT assay
# Type: functional, cell-based
# Settings: HepG2, 48 h
# Procedure, shortened: as §1
row,SMILES,IC50 [µM]
1,COc1cc([C@@H]2c3cc4c(cc3[C@@H](Nc3cccc5[nH]ncc35)[C@H]3COC(=O)[C@H]23)OCO4)cc(OC)c1OC,1.2
2,COc1cc([C@@H]2c3cc4c(cc3[C@@H](Nc3ccc5[nH]ccc5c3)[C@H]3COC(=O)[C@H]23)OCO4)cc(OC)c1OC,0.9
3,COc1cc([C@@H]2c3cc4c(cc3[C@@H](Nc3cccc5cccnc35)[C@H]3COC(=O)[C@H]23)OCO4)cc(OC)c1OC,4.6
4,COc1cc2c(c(OC)c1OC)-c1ccc(OC)c(=O)cc1[C@@H](NC(C)=O)CC2 [COLCHICINE],5.8
5,COc1cc([C@@H]2c3cc4c(cc3[C@@H](Nc3cccc5cn[nH]c35)[C@H]3COC(=O)[C@H]23)OCO4)cc(OC)c1OC,6.3
6,COc1cc([C@@H]2c3cc4c(cc3[C@@H](Nc3ccc5ncccc5c3)[C@H]3COC(=O)[C@H]23)OCO4)cc(OC)c1OC,0.8
7,COc1cc([C@@H]2c3cc4c(cc3[C@@H](Nc3ccc5cccnc5c3)[C@H]3COC(=O)[C@H]23)OCO4)cc(OC)c1OC,4.1

# Test system: HeLa
# Assay: Antiproliferative activity against human HeLa cells assessed as reduction in cell viability after 48 hrs by MTT assay
# Type: functional, cell-based
# Settings: not given
# Procedure, shortened: as §1
row,SMILES,IC50 [µM]
1,COc1cc([C@@H]2c3cc4c(cc3[C@@H](Nc3cccc5[nH]ncc35)[C@H]3COC(=O)[C@H]23)OCO4)cc(OC)c1OC,1.8
2,COc1cc([C@@H]2c3cc4c(cc3[C@@H](Nc3ccc5[nH]ccc5c3)[C@H]3COC(=O)[C@H]23)OCO4)cc(OC)c1OC,0.9
3,COc1cc([C@@H]2c3cc4c(cc3[C@@H](Nc3cccc5cccnc35)[C@H]3COC(=O)[C@H]23)OCO4)cc(OC)c1OC,2.7
4,COc1cc2c(c(OC)c1OC)-c1ccc(OC)c(=O)cc1[C@@H](NC(C)=O)CC2 [COLCHICINE],10.2
5,COc1cc([C@@H]2c3cc4c(cc3[C@@H](Nc3cccc5cn[nH]c35)[C@H]3COC(=O)[C@H]23)OCO4)cc(OC)c1OC,2.5
6,COc1cc([C@@H]2c3cc4c(cc3[C@@H](Nc3ccc5ncccc5c3)[C@H]3COC(=O)[C@H]23)OCO4)cc(OC)c1OC,0.7
7,COc1cc([C@@H]2c3cc4c(cc3[C@@H](Nc3ccc5cccnc5c3)[C@H]3COC(=O)[C@H]23)OCO4)cc(OC)c1OC,3.1

# Test system: not listed separately
# Assay: Antiproliferative activity against human H8 cells assessed as reduction in cell viability after 48 hrs by MTT assay
# Type: functional, cell-based
# Settings: not given
# Procedure, shortened: as §1
row,SMILES,IC50 [µM]
1,COc1cc([C@@H]2c3cc4c(cc3[C@@H](Nc3cccc5[nH]ncc35)[C@H]3COC(=O)[C@H]23)OCO4)cc(OC)c1OC,25.6
2,COc1cc([C@@H]2c3cc4c(cc3[C@@H](Nc3ccc5[nH]ccc5c3)[C@H]3COC(=O)[C@H]23)OCO4)cc(OC)c1OC,29.2
3,COc1cc([C@@H]2c3cc4c(cc3[C@@H](Nc3cccc5cccnc35)[C@H]3COC(=O)[C@H]23)OCO4)cc(OC)c1OC,89.6
4,COc1cc2c(c(OC)c1OC)-c1ccc(OC)c(=O)cc1[C@@H](NC(C)=O)CC2 [COLCHICINE],6.1
5,COc1cc([C@@H]2c3cc4c(cc3[C@@H](Nc3cccc5cn[nH]c35)[C@H]3COC(=O)[C@H]23)OCO4)cc(OC)c1OC,19.5
6,COc1cc([C@@H]2c3cc4c(cc3[C@@H](Nc3ccc5ncccc5c3)[C@H]3COC(=O)[C@H]23)OCO4)cc(OC)c1OC,80.2
7,COc1cc([C@@H]2c3cc4c(cc3[C@@H](Nc3ccc5cccnc5c3)[C@H]3COC(=O)[C@H]23)OCO4)cc(OC)c1OC,9.4

# Test system: A549
# Assay: Antiproliferative activity against human A549 cells assessed as reduction in cell viability after 48 hrs by MTT assay
# Type: functional, cell-based
# Settings: A549, 48 h
# Procedure, shortened: as §1
row,SMILES,IC50 [µM]
1,COc1cc([C@@H]2c3cc4c(cc3[C@@H](Nc3cccc5[nH]ncc35)[C@H]3COC(=O)[C@H]23)OCO4)cc(OC)c1OC,2.6
2,COc1cc([C@@H]2c3cc4c(cc3[C@@H](Nc3ccc5[nH]ccc5c3)[C@H]3COC(=O)[C@H]23)OCO4)cc(OC)c1OC,0.5
3,COc1cc([C@@H]2c3cc4c(cc3[C@@H](Nc3cccc5cccnc35)[C@H]3COC(=O)[C@H]23)OCO4)cc(OC)c1OC,1.2
4,COc1cc2c(c(OC)c1OC)-c1ccc(OC)c(=O)cc1[C@@H](NC(C)=O)CC2 [COLCHICINE],9.7
5,COc1cc([C@@H]2c3cc4c(cc3[C@@H](Nc3cccc5cn[nH]c35)[C@H]3COC(=O)[C@H]23)OCO4)cc(OC)c1OC,5.4
6,COc1cc([C@@H]2c3cc4c(cc3[C@@H](Nc3ccc5ncccc5c3)[C@H]3COC(=O)[C@H]23)OCO4)cc(OC)c1OC,0.3
7,COc1cc([C@@H]2c3cc4c(cc3[C@@H](Nc3ccc5cccnc5c3)[C@H]3COC(=O)[C@H]23)OCO4)cc(OC)c1OC,2.3

# Test system: MRC5
# Assay: Antiproliferative activity against human MRC5 cells assessed as reduction in cell viability after 48 hrs by MTT assay
# Type: functional, cell-based
# Settings: MRC5, 48 h
# Procedure, shortened: as §1
row,SMILES,IC50 [µM]
1,COc1cc([C@@H]2c3cc4c(cc3[C@@H](Nc3cccc5[nH]ncc35)[C@H]3COC(=O)[C@H]23)OCO4)cc(OC)c1OC,45.6
2,COc1cc([C@@H]2c3cc4c(cc3[C@@H](Nc3ccc5[nH]ccc5c3)[C@H]3COC(=O)[C@H]23)OCO4)cc(OC)c1OC,51.3
3,COc1cc([C@@H]2c3cc4c(cc3[C@@H](Nc3cccc5cccnc35)[C@H]3COC(=O)[C@H]23)OCO4)cc(OC)c1OC,49.1
4,COc1cc2c(c(OC)c1OC)-c1ccc(OC)c(=O)cc1[C@@H](NC(C)=O)CC2 [COLCHICINE],6.2
5,COc1cc([C@@H]2c3cc4c(cc3[C@@H](Nc3cccc5cn[nH]c35)[C@H]3COC(=O)[C@H]23)OCO4)cc(OC)c1OC,35.5
6,COc1cc([C@@H]2c3cc4c(cc3[C@@H](Nc3ccc5ncccc5c3)[C@H]3COC(=O)[C@H]23)OCO4)cc(OC)c1OC,22.5
7,COc1cc([C@@H]2c3cc4c(cc3[C@@H](Nc3ccc5cccnc5c3)[C@H]3COC(=O)[C@H]23)OCO4)cc(OC)c1OC,25.6

# Test system: MCF7
# Assay: Antiproliferative activity against human MCF7 cells assessed as reduction in cell viability after 48 hrs by MTT assay
# Type: functional, cell-based
# Settings: MCF7, 48 h
# Procedure, shortened: as §1
row,SMILES,IC50 [µM]
1,COc1cc([C@@H]2c3cc4c(cc3[C@@H](Nc3cccc5[nH]ncc35)[C@H]3COC(=O)[C@H]23)OCO4)cc(OC)c1OC,3
2,COc1cc([C@@H]2c3cc4c(cc3[C@@H](Nc3ccc5[nH]ccc5c3)[C@H]3COC(=O)[C@H]23)OCO4)cc(OC)c1OC,0.4
3,COc1cc([C@@H]2c3cc4c(cc3[C@@H](Nc3cccc5cccnc35)[C@H]3COC(=O)[C@H]23)OCO4)cc(OC)c1OC,1
4,COc1cc2c(c(OC)c1OC)-c1ccc(OC)c(=O)cc1[C@@H](NC(C)=O)CC2 [COLCHICINE],14.3
5,COc1cc([C@@H]2c3cc4c(cc3[C@@H](Nc3cccc5cn[nH]c35)[C@H]3COC(=O)[C@H]23)OCO4)cc(OC)c1OC,2.7
6,COc1cc([C@@H]2c3cc4c(cc3[C@@H](Nc3ccc5ncccc5c3)[C@H]3COC(=O)[C@H]23)OCO4)cc(OC)c1OC,0.6
7,COc1cc([C@@H]2c3cc4c(cc3[C@@H](Nc3ccc5cccnc5c3)[C@H]3COC(=O)[C@H]23)OCO4)cc(OC)c1OC,1.4

# Test system: HMEC
# Assay: Antiproliferative activity against human HMEC cells assessed as reduction in cell viability after 48 hrs by MTT assay
# Type: functional, cell-based
# Settings: not given
# Procedure, shortened: as §1
row,SMILES,IC50 [µM]
1,COc1cc([C@@H]2c3cc4c(cc3[C@@H](Nc3cccc5[nH]ncc35)[C@H]3COC(=O)[C@H]23)OCO4)cc(OC)c1OC,60.5
2,COc1cc([C@@H]2c3cc4c(cc3[C@@H](Nc3ccc5[nH]ccc5c3)[C@H]3COC(=O)[C@H]23)OCO4)cc(OC)c1OC,55.2
3,COc1cc([C@@H]2c3cc4c(cc3[C@@H](Nc3cccc5cccnc35)[C@H]3COC(=O)[C@H]23)OCO4)cc(OC)c1OC,39.2
4,COc1cc2c(c(OC)c1OC)-c1ccc(OC)c(=O)cc1[C@@H](NC(C)=O)CC2 [COLCHICINE],8.1
5,COc1cc([C@@H]2c3cc4c(cc3[C@@H](Nc3cccc5cn[nH]c35)[C@H]3COC(=O)[C@H]23)OCO4)cc(OC)c1OC,43.3
6,COc1cc([C@@H]2c3cc4c(cc3[C@@H](Nc3ccc5ncccc5c3)[C@H]3COC(=O)[C@H]23)OCO4)cc(OC)c1OC,89.2
7,COc1cc([C@@H]2c3cc4c(cc3[C@@H](Nc3ccc5cccnc5c3)[C@H]3COC(=O)[C@H]23)OCO4)cc(OC)c1OC,73.5

# Target: not listed separately
# Assay: Binding affinity to alpha/beta tubulin complex (unknown origin)
# Design: species or system Homo sapiens
# Settings: not given
# Procedure, shortened: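 SPR assay: tubulin immobilized up to 800 mDeg (response units). Ligands were diluted two-fold from 80 µM to 2.5 µM in PBS with 0.5% (v/v) DMSO and injected at 60 µL/min for 300 s. Running buffer was PBS with 0.5% DMSO, at 25°C.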
row,SMILES,Ki [µM]
1,COc1cc([C@@H]2c3cc4c(cc3[C@@H](Nc3cccc5[nH]ncc35)[C@H]3COC(=O)[C@H]23)OCO4)cc(OC)c1OC,0.02
2,COc1cc([C@@H]2c3cc4c(cc3[C@@H](Nc3ccc5[nH]ccc5c3)[C@H]3COC(=O)[C@H]23)OCO4)cc(OC)c1OC,0.1
3,COc1cc([C@@H]2c3cc4c(cc3[C@@H](Nc3cccc5cccnc35)[C@H]3COC(=O)[C@H]23)OCO4)cc(OC)c1OC,0.19
4,COc1cc2c(c(OC)c1OC)-c1ccc(OC)c(=O)cc1[C@@H](NC(C)=O)CC2 [COLCHICINE],0.11
5,COc1cc([C@@H]2c3cc4c(cc3[C@@H](Nc3cccc5cn[nH]c35)[C@H]3COC(=O)[C@H]23)OCO4)cc(OC)c1OC,0.12
6,COc1cc([C@@H]2c3cc4c(cc3[C@@H](Nc3ccc5ncccc5c3)[C@H]3COC(=O)[C@H]23)OCO4)cc(OC)c1OC,0.11
7,COc1cc([C@@H]2c3cc4c(cc3[C@@H](Nc3ccc5cccnc5c3)[C@H]3COC(=O)[C@H]23)OCO4)cc(OC)c1OC,0.12
